Test results reported in ChEMBL document CHEMBL1142019, “Design and synthesis of novel 9-substituted-7-aryl-3,4,5,6-tetrahydro-2H-pyrido[4,3-b]- and [2,3-b]-1,5-oxazocin-6-ones as NK(1) antagonists” (2005).

Key:
[1] = molecular target: Substance-P receptor (Cavia porcellus) (UniProt P30547); assay: Antagonist activity against tachykinin receptor 1 activity in guinea pig ileum in vitro; assay type: functional, tissue-based
In short: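 Isolated guinea pig ileum preparation; NK1 antagonism expressed as a K_B value.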

[2] = organism: Rattus norvegicus; assay: Metabolic stability expressed as the remaining ratio of compound in rat microsomes after incubation in a shaking water bath for 1 hour; assay type: functional
In short: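 Compound incubated with rat microsomes for 60 min at 37 °C in a shaking water bath. Stability is reported as the remaining ratio, the percentage of parent compound left.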

[3] = Effective bladder capacity increasing effect of compound (0.3 mg/kg i.v.) expressed as the ratio of increase in effective bladder capacity compared to saline treated animals in vivo; assay type: functional, Cavia porcellus; details: in the assay text read “compared with the predrug values” for “compared to saline treated animals”
In short: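 Spinalized guinea pigs given test agent iv at 0.3 mg/kg. Effective bladder capacity was the volume of saline injected into the bladder. The result is the ratio of the increase in effective bladder capacity relative to each animal's predrug value.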

Substance-P receptor (Cavia porcellus), sequence (P30547 whole entry): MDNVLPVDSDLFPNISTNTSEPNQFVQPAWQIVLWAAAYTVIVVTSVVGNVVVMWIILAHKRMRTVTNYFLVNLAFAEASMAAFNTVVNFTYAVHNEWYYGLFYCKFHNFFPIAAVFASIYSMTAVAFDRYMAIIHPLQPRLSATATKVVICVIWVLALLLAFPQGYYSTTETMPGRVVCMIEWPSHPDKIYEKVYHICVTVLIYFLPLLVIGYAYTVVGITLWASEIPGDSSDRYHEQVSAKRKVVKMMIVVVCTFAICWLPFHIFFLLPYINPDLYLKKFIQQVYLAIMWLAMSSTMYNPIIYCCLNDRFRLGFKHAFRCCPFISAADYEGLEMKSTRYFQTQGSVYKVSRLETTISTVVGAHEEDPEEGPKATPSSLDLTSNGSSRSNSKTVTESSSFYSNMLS

| Structure (SMILES) | Kb [1] [nM] | Remaining ratio [2] [%] | Effect [3] [%] |
| --- | --- | --- | --- |
| CN(Cc1cc(C(F)(F)F)cc(C(F)(F)F)c1)C(=O)c1cccnc1-c1ccccc1 | 151 | 70 |  |
| O=C1c2c(ccnc2-c2ccccc2)OCCCN1Cc1cc(C(F)(F)F)cc(C(F)(F)F)c1 | 69.2 | 100 |  |
| O=C1c2c(-c3ccccc3)cc(N3CCCCC3)nc2OCCCN1Cc1cc(C(F)(F)F)cc(C(F)(F)F)c1 | 13.2 | 70 |  |
| FC(F)(F)c1cc(COc2cccnc2-c2ccccc2)cc(C(F)(F)F)c1 | 25.7 | 9 |  |
| COc1cc(N2CCOCC2)nc(-c2ccccc2)c1C(=O)N(C)Cc1cc(C(F)(F)F)cc(C(F)(F)F)c1 | 26.3 | 100 |  |
| O=C1c2c(-c3ccccc3F)cc(N3CCC(N4CCCC4)CC3)nc2OCCCN1Cc1cc(C(F)(F)F)cc(C(F)(F)F)c1 | 0.382 | 100 |  |
| O=C1c2c(-c3ccccc3)cc(N3CCCC3)nc2OCCCN1Cc1cc(C(F)(F)F)cc(C(F)(F)F)c1 | 13.8 | 71 |  |
| Cc1ccc(-c2c3n(c(=O)c4ncccc24)CC[C@@H](C)CN(Cc2cc(C(F)(F)F)cc(C(F)(F)F)c2)C3=O)cc1 |  |  | 12 |
| O=C1c2c(-c3ccccc3)cc(N3CCOCC3)nc2OCCCN1Cc1cc(C(F)(F)F)cc(C(F)(F)F)c1 | 2.57 | 100 |  |
| Cc1ccccc1-c1cc(N2CCC(N3CCCC3)CC2)nc2c1C(=O)N(Cc1cc(C(F)(F)F)cc(C(F)(F)F)c1)CCCO2 | 0.21 | 100 | 24.2 |
| Cc1ccccc1-c1nc(N2CCC(N3CCCC3)CC2)cc2c1C(=O)N(Cc1cc(C(F)(F)F)cc(C(F)(F)F)c1)CCCO2 |  | 100 | 3.97 |
| O=C1c2c(-c3ccccc3)cc(N3CCC(N4CCCCC4)CC3)nc2OCCCN1Cc1cc(C(F)(F)F)cc(C(F)(F)F)c1 | 2.34 | 100 |  |

Second part, led by results:

| Kb [1] [nM] | Structure (SMILES) | Remaining ratio [2] [%] | Effect [3] [%] |
| --- | --- | --- | --- |
| 0.207 | O=C1c2c(-c3ccccc3Cl)cc(N3CCC(N4CCCC4)CC3)nc2OCCCN1Cc1cc(C(F)(F)F)cc(C(F)(F)F)c1 | 89 |  |
| 2.63 | O=C1c2c(cc(N3CCOCC3)nc2-c2ccccc2)OCCCN1Cc1cc(C(F)(F)F)cc(C(F)(F)F)c1 | 100 |  |
| 129 | CN(Cc1cc(C(F)(F)F)cc(C(F)(F)F)c1)C(=O)c1ccc(N2CCOCC2)nc1-c1ccccc1 | 100 |  |
| 0.224 | O=C1c2c(-c3ccccc3)cc(N3CCC(N4CCCC4)CC3)nc2OCCCN1Cc1cc(C(F)(F)F)cc(C(F)(F)F)c1 | 86 |  |
| 1.16 | CN1CCN(c2cc(-c3ccccc3)c3c(n2)OCCCN(Cc2cc(C(F)(F)F)cc(C(F)(F)F)c2)C3=O)CC1 | 100 |  |
